In ChEMBL document CHEMBL4346713, “Design, synthesis and docking studies of benzimidazole derivatives as potential EGFR inhibitors” (2019):
Activity calls are given as the source filed them. The calls are words filed in the database; no cut-off is given here.

What was measured:
MCF7 [1] = test: Antiproliferation activity against human MCF7 cells assessed as inhibition of cell proliferation at 1 uM by MTT assay relative to control; assay type: functional
Method in brief: (§1)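 Cells grown at 37°C in high-glucose DMEM with 10% FBS, 2 mM L-glutamine and 1% penicillin–streptomycin. Compounds, dissolved in DMSO, were added at 80% confluency, with DMSO-only and untreated wells as controls. MTT in PBS was then added for 2 h at 37°C. Formazan was dissolved in DMSO and read at 550 nm, with viability expressed relative to control cells set as 100%.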

MCF7 [2] = test: Antiproliferation activity against human MCF7 cells assessed as inhibition of cell proliferation at 10 uM by MTT assay relative to control; assay type: functional; method in brief: as §1

SMILES: C#Cc1cccc(Nc2ncnc3cc(OCCOC)c(OCCOC)cc23)c1 [ERLOTINIB]
- inhibition at 1 µM (MCF7 [1]): 60%

SMILES: S=c1[nH]nc(Cn2c(-c3ccc(OCc4ccccc4)c(OCc4ccccc4)c3)nc3ccccc32)n1CCN1CCOCC1
- inhibition (MCF7 [2]): inactive
